Measured values gathered from unrelated publications.

CN(C)C(=O)c1cc2cnc(Nc3ccc(N4CCNCC4)cn3)nc2n1C1CCCC1 gave a CL/F of 343 mL/min (human; plasma; oral; multiple doses, steady state, patients).
The clearance of C=CC(=O)NC1CCN(c2ncc3ncnc(Nc4ccc(Oc5ccc6c(c5)ncn6C)c(C)c4)c3n2)CC1 is reported as 106 mL/min (male human; plasma; intravenous; 100 µg; single dose, healthy volunteers).
CC(C)n1c(C2CCNCC2)nc2c([N+](=O)[O-])c(Br)c(Br)cc21 has a renal clearance of 13.7 mL/min (human; urine; oral; 75 mg; single dose).
The clearance of N#Cc1cccc(-c2ccc3ncc(-c4cc(F)cc(F)c4)c(N4CCC(N)CC4)c3c2)c1O is reported as 85 mL/min (human; plasma; intravenous; 50 µg).
For C[C@@H](Oc1ccc(S(C)(=O)=O)cc1C(=O)N1C[C@@H]2C[C@]2(c2cc(C(F)(F)F)on2)C1)C(F)(F)F, the CL/F was 73.1 mL/min (human; plasma; oral; 10 mg; single dose, fed).
With OC[C@H]1O[C@@H](c2cc(Cc3ccc(C4CC4)cc3)c(Cl)c3c2CCO3)[C@H](O)[C@@H](O)[C@@H]1O the CL/F was 173 mL/min (human; plasma; oral; 0.3 mg; single dose, fed, healthy volunteers).
For CC(C)C[C@H](NC(=O)[C@H](CC(C)C)NC(=O)[C@H](Cc1c[nH]c2ccccc12)NC(=O)[C@H](CCC(=O)O)NC(=O)[C@@H](NC(=O)[C@H](Cc1ccccc1)NC(=O)[C@H](CCC(=O)O)NC(=O)[C@H](CCCCNC(=O)COCCOCCNC(=O)COCCOCCNC(=O)CC[C@H](NC(=O)CCCCCCCCCCCCCCCCCCC(=O)O)C(=O)O)NC(=O)[C@H](C)NC(=O)[C@H](CCCCN)NC(=O)[C@H](CCCCN)NC(=O)[C@H](CCC(=O)O)NC(=O)[C@H](CC(=O)O)NC(=O)[C@H](CC(C)C)NC(=O)[C@H](Cc1ccc(O)cc1)NC(=O)[C@H](CCCCN)NC(=O)[C@H](CO)NC(=O)[C@H](Cc1ccc(O)cc1)NC(=O)[C@H](CC(=O)O)NC(=O)[C@H](CO)NC(=O)[C@@H](NC(=O)[C@H](Cc1ccccc1)NC(=O)[C@@H](NC(=O)CNC(=O)[C@H](CCC(N)=O)NC(=O)C(C)(C)NC(=O)[C@@H](N)Cc1c[nH]cn1)[C@@H](C)O)[C@@H](C)O)C(C)C)C(=O)N[C@@H](CCC(=O)O)C(=O)NCC(=O)NCC(=O)N1CCC[C@H]1C(=O)N[C@@H](CO)C(=O)N[C@@H](CO)C(=O)NCC(N)=O, the CL/F was 0.333 mL/min (human; plasma; subcutaneous; 16 mg; multiple doses, once daily, steady state, patients).
The clearance of COc1ccc2c(c1)CN(C(=O)CCN1CCC(Cc3ccccc3)CC1)CC[S@@+]2[O-] is reported as 162 mL/min (male human; plasma; intravenous; 0.4 mg/kg; healthy volunteers).
COc1ccc(F)cc1C(=O)NCc1ccc(-c2nn([C@@H](C)C(F)(F)F)c(N)c2C(N)=O)cc1 gave a renal clearance of 4.83 mL/min (male human; urine; oral; 200 mg).
CN1CCC(COc2cnc(-c3cccc(Cn4nc(-c5cccc(C#N)c5)ccc4=O)c3)nc2)CC1 gave a clearance of ~3 mL/min/kg (human; plasma; intravenous; single dose).
